From PubChem BioAssay
A selection: hits, their analogues and other compounds. The true share with any hit is near 3%.
MEKK3 PB1 HTS – raises or lowers MEK5 binding to the human MEKK3 PB1 domain; binding response (% of control), % at 10 µM; Q99759; hit rate 1.4% among 290,000; bead-based flow cytometry, Alexa488-MEK5 binding to MEKK3; actives lie on both sides; 0 = blocked by unlabeled MEK5, 100 = vehicle;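 active = binding response more than 3 SD above or below the average of its plate-row segment, actives on both sides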;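 also: Alexa488 bead fluorescence after subtracting the streptavidin-only scavenger bead signal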
UCH37 DUB inh – human UCH37 deubiquitinating enzyme inhibition; Q9Y5K5; purified proteasome/UCH37, Ub-AMC cleavage fluorescence; hit rate 0.33% among 330,000; AID 588478; inhibition, % (test concentration not listed);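 active = mean inhibition over replicate wells above about 20%, limit read from the data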;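 also: 0% = compound-free wells with enzyme and 100% = wells lacking proteasome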
Target sequence (Q9Y5K5 whole entry, looked up): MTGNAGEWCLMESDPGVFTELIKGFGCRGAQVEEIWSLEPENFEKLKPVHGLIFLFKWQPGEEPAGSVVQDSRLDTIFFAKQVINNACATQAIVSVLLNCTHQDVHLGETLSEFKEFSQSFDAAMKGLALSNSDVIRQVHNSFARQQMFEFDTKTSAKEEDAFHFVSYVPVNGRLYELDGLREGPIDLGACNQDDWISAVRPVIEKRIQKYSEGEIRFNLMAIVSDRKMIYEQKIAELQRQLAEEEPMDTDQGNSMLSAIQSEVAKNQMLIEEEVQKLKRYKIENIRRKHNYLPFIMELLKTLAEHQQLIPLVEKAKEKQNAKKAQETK
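Material: human UCH37 enzyme supplied as purified proteasome complex / Amount: 0.15 nM proteasome as dispensed / Buffer or medium: pH 7.4 Tris-HCl (50 mM) with ovalbumin, ATP-MgCl2, DTT / Times: preincubation 30 min, reaction 25 min, room temperature / Technique: AMC fluorescence from Ub-AMC cleavage, excitation 355 nm, emission 460 nm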
Apaf1 inhib – human Apaf-1 inhibition | reconstituted apoptosome caspase-3 activity, DEVD-Rh110 fluorescence | inhibition, % at 20 µM | hit rate 0.71% among 330,000; active = inhibition of at least 40% at 20 µM;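 also: plate controls were DMSO wells for no effect and DEVD-CHO caspase inhibitor wells for full effect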
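Material: reconstituted apoptosome with Apaf-1, cytochrome c, caspase-9, procaspase-3, dATP; medium: pH 7.5 Hepes buffer with CHAPS, BSA, DTT; also added: cytochrome c and DEVD-Rh110 substrate; timing: 30 min plus 50 min, RT; signal: Rh110 fluorescence intensity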
UBC13 polyUb – blocks human UBC13 polyubiquitin chain formation; TR-FRET; P61088; inhibition, % at 20 µM; hit rate 0.47% among 330,000; in the data active = inhibition above about 45%, passing the limit was not always enough
Target sequence (P61088 whole entry, looked up): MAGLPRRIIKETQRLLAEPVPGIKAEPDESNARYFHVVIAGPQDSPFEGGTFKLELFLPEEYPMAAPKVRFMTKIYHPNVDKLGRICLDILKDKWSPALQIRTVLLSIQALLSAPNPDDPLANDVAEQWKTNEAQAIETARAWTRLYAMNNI
MEKK2mut PB1 HTS – signal of MEK5 binding to mutant human MEKK2 PB1 domain. bead flow cytometry, Alexa488-MEK5 binding to MEKK2 mutant. percent response, % at 10 µM. hit rate 0.35% among 290,000; in the data active = percent response above about 24%, passing the limit was not always enough
MEKK2wt PB1 HTS – raises or lowers MEK5 binding to wildtype human MEKK2 PB1 domain | bead flow cytometry, Alexa488-MEK5 binding to MEKK2 WT; actives lie on both sides | hit rate 1.1% among 290,000 | binding response (% of control), % at 10 µM | Q9Y2U5 | AID 1531; in the data active = binding response below about 67% or above about 130%
MEKK2wt confirm – raises or lowers MEK5 binding to wildtype human MEKK2, retest; shares compounds with MEKK3 PB1 HTS; bead flow cytometry, Alexa488-MEK5 binding to MEKK2 WT; actives lie on both sides; binding response (% of control), % at 10 µM; hit rate 2.4% among 5,900; in the data active = binding response below about 16% or above about 210%; inactive = in between
MEKK2mut confirm – signal of MEK5 binding to mutant human MEKK2, retest; shares compounds with MEKK3 PB1 HTS; hit rate 2% among 5,900; bead flow cytometry, Alexa488-MEK5 binding to MEKK2 mutant; percent response, % at 10 µM; AID 1893; in the data active = percent response mostly above about 71%, no sharp cut-off; inactive = mostly below about 38%;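 also: higher means compound restores mutant binding toward wildtype level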
MEKK3-MEK5 inh – confirmation of inhibitors of MEK5 binding to human MEKK3; hit rate 1.8% among 5,900; bead flow cytometry, Alexa488-MEK5 binding to MEKK3; hits give low values; binding response (% of control), % at 10 µM; shares compounds with MEKK3 PB1 HTS; AID 1894;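 active = binding response below 72% of control, or above a set upper limit, though filed actives all read lower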;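 also: 100% = DMSO only wells and 0% = binding blocked by excess unlabeled MEK5; lower values mean stronger disruption of MEK5 binding to MEKK3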
Active calls of the source: *; [ ] = dose if it differs, or a comment.

For CCN(CC)CCCN1C=C2C(=O)C(C)(OC(=O)CCC(=O)OC)C(=O)C(Br)=C2C=C1c1ccc(OC)cc1 (centres undefined) the results were MEKK3 PB1 HTS 95, Apaf1 inhib 34, UBC13 polyUb -72, MEKK2mut PB1 HTS 3 and MEKK2wt PB1 HTS 99.
For c1ccc(N/N=C2\CCCc3ccccc32)nc1 the results were MEKK3 PB1 HTS 101, Apaf1 inhib 12, UBC13 polyUb -10, MEKK2mut PB1 HTS 2 and MEKK2wt PB1 HTS 99.
`NNC(=O)Cc1csc(-c2ccccc2)n1` gave MEKK3 PB1 HTS 105, UCH37 DUB inh 6, Apaf1 inhib -19, UBC13 polyUb 6, MEKK2mut PB1 HTS 12 and MEKK2wt PB1 HTS 100.
Screening O=S1(=O)C=C(Oc2ccc3ccccc3c2)c2ccccc21 returned MEKK3 PB1 HTS 115, UCH37 DUB inh 0, Apaf1 inhib 16, UBC13 polyUb 6, MEKK2mut PB1 HTS 2 and MEKK2wt PB1 HTS 96.
`O=C(N/N=C/c1cccc([N+](=O)[O-])c1)c1cc2ccccc2o1` gave MEKK3 PB1 HTS 69*[inhibitor], Apaf1 inhib -7, UBC13 polyUb -16, MEKK2mut PB1 HTS -1, MEKK2wt PB1 HTS 91, MEKK2wt confirm 92, MEKK2mut confirm 1 and MEKK3-MEK5 inh 92.
Screening CN(C)CCCN(C(=O)c1ccc2c(c1)CCCC2)c1nc2cc3c(cc2s1)OCO3 returned MEKK3 PB1 HTS 103, UCH37 DUB inh 5, Apaf1 inhib 20, UBC13 polyUb 37, MEKK2mut PB1 HTS 23, MEKK2wt PB1 HTS 154*, MEKK2wt confirm 145, MEKK2mut confirm 25 and MEKK3-MEK5 inh 106.
CCOC(=O)C1=C(O)/C(=C\c2cccc(OC)c2)N=C1C was read as MEKK3 PB1 HTS 109, UCH37 DUB inh 3, Apaf1 inhib -24, UBC13 polyUb -9, MEKK2mut PB1 HTS 3 and MEKK2wt PB1 HTS 104.
For COc1ccc(C(CC(=O)O)NC(=O)c2ccco2)cc1OC (centres undefined) the results were MEKK3 PB1 HTS 110, UCH37 DUB inh 4, Apaf1 inhib -12, UBC13 polyUb 8, MEKK2mut PB1 HTS 24*, MEKK2wt PB1 HTS 111, MEKK2wt confirm 101, MEKK2mut confirm -1 and MEKK3-MEK5 inh 99.
N#CNC(=Nc1cccc(F)c1)SCc1ccccc1 was read as MEKK3 PB1 HTS 102, UCH37 DUB inh 3, Apaf1 inhib -5, UBC13 polyUb 7, MEKK2mut PB1 HTS -2 and MEKK2wt PB1 HTS 98.
`COc1ccc(-c2oc3ncnc(NCCCN(C)C)c3c2-c2ccc(OC)cc2)cc1` gave MEKK3 PB1 HTS 109, UCH37 DUB inh -190, Apaf1 inhib 21, UBC13 polyUb 10, MEKK2mut PB1 HTS 30*, MEKK2wt PB1 HTS 171*, MEKK2wt confirm 144, MEKK2mut confirm 27 and MEKK3-MEK5 inh 100.
For CCOC(=O)c1c(NC(=O)C2CCCN(S(=O)(=O)c3ccc(C)cc3)C2)sc2c1CCCC2 (centres undefined) the results were MEKK3 PB1 HTS 141*, UCH37 DUB inh -6, Apaf1 inhib 4, UBC13 polyUb 6, MEKK2mut PB1 HTS 1, MEKK2wt PB1 HTS 107, MEKK2wt confirm 94, MEKK2mut confirm -2 and MEKK3-MEK5 inh 101.
CCN(CC)CCNc1nc2cc(OC)c(OC)cc2c2nc(-c3ccccc3)nn12 was read as MEKK3 PB1 HTS 108, UCH37 DUB inh -111, Apaf1 inhib 18, UBC13 polyUb 45, MEKK2mut PB1 HTS 10, MEKK2wt PB1 HTS 143*, MEKK2wt confirm 111, MEKK2mut confirm 3 and MEKK3-MEK5 inh 95.
For CCNc1[nH]c(=O)n(C)c(=O)c1N=O the results were MEKK3 PB1 HTS 105, UCH37 DUB inh 6, Apaf1 inhib 5, UBC13 polyUb -13, MEKK2mut PB1 HTS 5 and MEKK2wt PB1 HTS 108.
